Laboratory results taken from ChEMBL document CHEMBL1773014, “Cytotoxic pentacyclic and tetracyclic aromatic sesquiterpenes from Phomopsis archeri” (J Nat Prod, 2011).
Values after ≈ are worked out from the molar mass of the structure shown.

How the values were obtained:
[1] = test system: Plasmodium falciparum; experiment: Antimalarial activity against multidrug-resistant Plasmodium falciparum K1 assessed as reduction in uptake of [3H]-hypoxanthine by microculture radioisotope technique; assay type: functional, organism-based
In short: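 P. falciparum K1 (multidrug-resistant) cultured by the Trager–Jensen method and tested in vitro by microculture radioisotope technique. Parasite growth read as [3H]-hypoxanthine uptake. IC50 taken as the concentration giving 50% reduction in growth. Dihydroartemisinin served as the reference standard.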

[2] = Cytotoxicity against human KKU-M213 cells by sulforhodamine B assay; assay type: functional, cell-based
[3] = test system: KB; experiment: Cytotoxicity against human KB cells by sulforhodamine B assay; assay type: functional, cell-based
[4] = Cytotoxicity against human KKU-M214 cells by sulforhodamine B assay; assay type: functional, cell-based
[5] = test system: Mycobacterium tuberculosis; experiment: Antimycobacterial activity against Mycobacterium tuberculosis H37Ra by microplate alamar blue assay; assay type: functional
[6] = Cytotoxicity against human KKU100 cells by sulforhodamine B assay; assay type: functional, cell-based
[7] = Cytotoxicity against human KKU-M156 cells by sulforhodamine B assay; assay type: functional, cell-based
[8] = Cytotoxicity against human KKU-M139 cells by sulforhodamine B assay; assay type: functional, cell-based

Row | SMILES | IC50 [1] | IC50 [2] [µg/mL] | IC50 [3] [µg/mL] | IC50 [4] [µg/mL] | MIC [5] [µg/mL] | IC50 [6] [µg/mL] | IC50 [7] [µg/mL] | IC50 [8] [µg/mL]
1 | C[C@H]1[C@@H](O)O[C@@H]2O[C@@]3(C)CC[C@H]4[C@H](C)CC[C@@H]1[C@@]24OO3 [ARTENIMOL] | 4.4 nM |  |  |  |  |  |  | 
2 | Cc1c2ccncc2c(C)c2c1[nH]c1ccccc12 [ELLIPTECINE] |  | 0.3 (≈ 1.22 µM) | 0.19 (≈ 0.771 µM) | 0.21 (≈ 0.853 µM) |  |  |  | 
3 | NNC(=O)c1ccncc1 [ISONIAZID] |  |  |  |  | 0.23 (≈ 1.68 µM) |  |  | 
4 | CC(=O)O[C@H]1CC[C@]2(C)[C@H]3Cc4c(O)cc5c(c4O[C@@]3(C)CC[C@H]2C1(C)C)COC5=O [KAMPANOL A] |  | 19.6 (≈ 45.7 µM) |  | > 20 |  | > 20 | > 20 | > 20
5 | CC1(C)[C@@H](O)CC[C@]2(C)[C@H]3Cc4c(O)cc5c(c4O[C@@]3(C)CC[C@@H]12)COC5=O [PHOMOARCHERIN A] | > 20 µg/mL | 16.6 (≈ 43 µM) | 42.1 (≈ 109 µM) | > 20 | > 200 | > 20 | > 20 | > 20
6 | CC1(C)C(=O)CC[C@]2(C)[C@H]3Cc4c(O)cc5c(c4O[C@@]3(C)CC[C@@H]12)COC5=O [PHOMOARCHERIN B] | 0.79 µg/mL | > 20 | 9.4 (≈ 24.4 µM) | 5 (≈ 13 µM) | 50 (≈ 130 µM) | 8 (≈ 20.8 µM) | 2 (≈ 5.2 µM) | 0.1 (≈ 0.26 µM)
7 | Cc1cc(O)c2c(c1C=O)O[C@@]1(C)CC[C@H]3C(C)(C)C(=O)CC[C@]3(C)[C@H]1C2 [PHOMOARCHERIN C] |  | 15.4 (≈ 41.6 µM) |  | 18.8 (≈ 50.7 µM) |  | 8.9 (≈ 24 µM) | 18 (≈ 48.6 µM) | 8.9 (≈ 24 µM)
